The ILS is how much longer treated animals lived than controls. One may read the MTD as the largest dose that counted as tolerated.

The structures appear in SMILES notation. Active and inactive are the calls of the source.

Consider eleven molecules from ChEMBL document CHEMBL3244336, “Antitumor agents. 1. 1,4-Bis[(aminoalkyl)amino]-9,10-anthracenediones” (J Med Chem, 1979).

Data set [1] has as its system P388. As to the kind of experiment: Antitumor activity against mouse P388 cells allografted in mouse assessed as increase of median life span at 250 mg/kg, ip on day 1, 5 and 9 measured up to 60 days relative to control. It counts as functional. The following applies: route intraperitoneal. The essentials:
(§1)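 BDF1 or CDF1 mice inoculated ip with ascitic P388 leukemia cells. Dosing ip on days 1, 5 and 9. Deaths recorded for 60 days; % increase in median life span over controls. "Cures" are survivors/total at 60 days.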

Data set [2] concerns P388. Kind of data set: Antitumor activity against mouse P388 cells allografted in mouse assessed as disease cure at 250 mg/kg, ip on day 1, 5 and 9 measured up to 60 days. Further details: dose 250 mg/kg. The format is functional, organism-based. The essentials:
(§2)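 BDF1 or CDF1 mice inoculated ip with ascitic P388 leukemia cells, dosed ip on days 1, 5 and 9. Deaths recorded for 60 days; "cures" taken as number of survivors/total at 60 days.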

For data set [3], the system named is P388. Kind of data set: Antitumor activity against mouse P388 cells allografted in ip dosed mouse assessed as minimum effective dose administered as once each 4 days for 3 total injection. The following applies: 96 h, read-out: MED. The format is functional. The essentials: (§3)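 Drug given ip to P388 tumor-bearing mice, either once as a single dose or once each 4 days for three injections. Minimum effective dose defined as the dose giving 40% increase in life span over control, read from regression lines of log dose-response data.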

Data set [4] in a line: Toxicity in […] assessed as maximum tolerated dose administered as once each 4 days for 3 total injection. It counts as organism-based, P388. The following applies: mouse, in vivo, ip.
Data set [5] has as its system B16. As to the kind of experiment: Antitumor activity against mouse B16 cells allografted in BDF1 mouse assessed as increase of median life span at 0.8 mg/kg, ip on day 1 to 9 measured up to 80 days relative to control. It counts as functional. The following applies: route intraperitoneal. The essentials: (§4)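 BDF1 mice implanted ip with a homogenate from 0.05 g of B16 tumor. Test agent given ip on days 1-9. Deaths recorded for 80 days. Result is % increase in median life span over untreated controls. "Cures" are survivors/total at 80 days.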

Data set [6] can be described thus: Toxicity in […] assessed as maximum tolerated dose administered as single dose. The following applies: mouse, in vivo, ip. The format is organism-based, P388.
In data set [7] the test system is P388. As to the kind of experiment: Antitumor activity against mouse P388 cells allografted in ip dosed mouse assessed as minimum effective dose administered as single dose. The format is functional. The following applies: read-out: MED. The essentials: as §3
Data set [8] has as its system P388. Kind of data set: Antitumor activity against mouse P388 cells allografted in mouse assessed as increase of median life span at 5 mg/kg, ip on day 1, 5 and 9 measured up to 60 days relative to control. It counts as functional. The following applies: route intraperitoneal. The essentials:
as §1

Data set [9] has as its system B16. As to the kind of experiment: Antitumor activity against mouse B16 cells allografted in BDF1 mouse assessed as disease cure at 25 mg/kg, ip on day 1 to 9 measured up to 80 days. Further details: dose 25 mg/kg. It counts as functional, organism-based. The essentials: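 BDF1 mice implanted ip with homogenate from 0.05 g of B16 tumor, then dosed ip on days 1-9. Deaths recorded for 80 days; "cures" scored as survivors/total at 80 days.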

Data set [10] deals with P388. As to the kind of experiment: Antitumor activity against mouse P388 cells allografted in mouse assessed as increase of median life span at 50 mg/kg, ip on day 1, 5 and 9 measured up to 60 days relative to control. The format is functional. The following applies: route intraperitoneal. The essentials:
as §1

The subject of data set [11] is B16. As to the kind of experiment: Antitumor activity against mouse B16 cells allografted in BDF1 mouse assessed as increase of median life span at 25 mg/kg, ip on day 1 to 9 measured up to 80 days relative to control. The following applies: route intraperitoneal. It counts as functional. The essentials:
as §4

For data set [12], the system named is P388. As to the kind of experiment: Antitumor activity against mouse P388 cells allografted in mouse assessed as disease cure at 50 mg/kg, ip on day 1, 5 and 9 measured up to 60 days. Also noted: dose 50 mg/kg. It counts as functional, organism-based. The essentials: as §2
The subject of data set [13] is Lewis lung carcinoma cell line. As to the kind of experiment: Antitumor activity against mouse LLC cells intravenously implanted in mouse. The format is functional, cell-based.
Data set [14] relates to Lewis lung carcinoma cell line. As to the kind of experiment: Antitumor activity against mouse LLC cells subcutaneously implanted in mouse. It counts as functional, cell-based.
The subject of data set [15] is P388. Kind of data set: Antitumor activity against mouse P388 cells allografted in mouse assessed as increase of median life span at 100 mg/kg, ip on day 1, 5 and 9 measured up to 60 days relative to control. It counts as functional. The following applies: route intraperitoneal.
Data set [16] concerns B16. As to the kind of experiment: Antitumor activity against mouse B16 cells allografted in BDF1 mouse assessed as increase of median life span at 12.5 mg/kg, ip on day 1 to 9 measured up to 80 days relative to control. The following applies: route intraperitoneal. It counts as functional.
The test system of data set [17] is P388. Kind of data set: Antitumor activity against mouse P388 cells allografted in mouse assessed as disease cure at 100 mg/kg, ip on day 1, 5 and 9 measured up to 60 days. Further details: dose 100 mg/kg. It counts as functional, organism-based. The essentials: (§5)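 BDF or CDF1 mice injected ip with ascitic leukemia cells, then dosed ip on days 1, 5 and 9. Deaths recorded for 60 days. Read-outs: percent increase in median life span over controls, and "cures" as survivors/total at 60 days.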

Data set [18] deals with B16. Kind of data set: Antitumor activity against mouse B16 cells allografted in BDF1 mouse assessed as disease cure at 12.5 mg/kg, ip on day 1 to 9 measured up to 80 days. It counts as functional, organism-based. Also noted: dose 12.5 mg/kg. The essentials:
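BDF1 mice implanted ip with a homogenate from 0.05 g of tumor. Dosed ip on days 1–9, with deaths recorded for 80 days. "Cures" counted as survivors/total at 80 days.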

Data set [19] deals with B16. Kind of data set: Antitumor activity against mouse B16 cells allografted in BDF1 mouse assessed as increase of median life span at 3.1 mg/kg, ip on day 1 to 9 measured up to 80 days relative to control. It counts as functional. The following applies: route intraperitoneal. The essentials:
as §4

Data set [20] relates to P388. As to the kind of experiment: Antitumor activity against mouse P388 cells allografted in mouse assessed as increase of median life span at 12.5 mg/kg, ip on day 1, 5 and 9 measured up to 60 days relative to control. The following applies: route intraperitoneal. It counts as functional. The essentials: as §1
Data set [21] has as its system B16. As to the kind of experiment: Antitumor activity against mouse B16 cells allografted in BDF1 mouse assessed as increase of median life span at 50 mg/kg, ip on day 1 to 9 measured up to 80 days relative to control. The following applies: route intraperitoneal. It counts as functional. The essentials:
as §4

Data set [22] has as its system P388. Kind of data set: Antitumor activity against mouse P388 cells allografted in mouse assessed as increase of median life span at 200 mg/kg, ip on day 1, 5 and 9 measured up to 60 days relative to control. The format is functional. The following applies: route intraperitoneal. The essentials:
as §1

The test system of data set [23] is P388. As to the kind of experiment: Antitumor activity against mouse P388 cells allografted in mouse assessed as disease cure at 200 mg/kg, ip on day 1, 5 and 9 measured up to 60 days. Further details: dose 200 mg/kg. The format is functional, organism-based. The essentials:
as §2

Data set [24] concerns P388. As to the kind of experiment: Antitumor activity against mouse P388 cells allografted in mouse assessed as disease cure at 25 mg/kg, ip on day 1, 5 and 9 measured up to 60 days. The format is functional, organism-based. Also noted: dose 25 mg/kg. The essentials:
as §2

In data set [25] the test system is P388. As to the kind of experiment: Antitumor activity against mouse P388 cells allografted in mouse assessed as increase of median life span at 25 mg/kg, ip on day 1, 5 and 9 measured up to 60 days relative to control. The format is functional. The following applies: route intraperitoneal. The essentials:
as §1

Data set [26] relates to B16. Kind of data set: Antitumor activity against mouse B16 cells allografted in BDF1 mouse assessed as increase of median life span at 6.2 mg/kg, ip on day 1 to 9 measured up to 80 days relative to control. It counts as functional. The following applies: route intraperitoneal. The essentials:
as §4

In data set [27] the test system is P388. As to the kind of experiment: Antitumor activity against mouse P388 cells allografted in mouse assessed as increase of median life span at 3.1 mg/kg, ip on day 1, 5 and 9 measured up to 60 days relative to control. It counts as functional. The following applies: route intraperitoneal. The essentials:
as §5

Turning to `CN(C)CCNc1ccc(NCCN(C)C)c2c1C(=O)c1ccc(C(=O)O)cc1C2=O`, in data set [1], the ILS at 250 mg/kg was 0%. In addition, the outcome in [2] was inactive.
Regarding `COc1cccc2c1C(=O)c1c(O)c3c(c(O)c1C2=O)C[C@@](O)(C(=O)CO)C[C@@H]3O[C@H]1C[C@H](N)[C@H](O)[C@H](C)O1` [DOXORUBICIN], the results for the minimal effective dose in data set [3] and in data set [7] were 0.14 mg/kg and 0.35 mg/kg, respectively. For the same molecule, the MTD at 96 h in [4] was determined as 2.7 mg/kg. In addition, the ILS at 0.8 mg/kg in [5] is 275%. Moreover, in data set [6], the MTD came to 13.1 mg/kg. The increase in life span (ILS) at 5 mg/kg in data set [8] was 159%.
For `CN(C)CCCNc1ccc(NCCCN(C)C)c2c1C(=O)c1c(O)ccc(O)c1C2=O`, the outcome in data set [9] and in [12] was inactive. Moreover, the ILS at 50 mg/kg in data set [10] is 29%. Also, the ILS at 25 mg/kg in data set [11] was determined as 25%.
On to `O=C1c2c(O)ccc(O)c2C(=O)c2c(NCCNCCO)ccc(NCCNCCO)c21`, for which the result in [13] and in [14] was inactive.
With `O=C1c2c(O)ccc(O)c2C(=O)c2c(NCCN3CCCC3)ccc(NCCN3CCCC3)c21`, the ILS at 100 mg/kg in data set [15] stood at 118%. In addition, the ILS at 12.5 mg/kg in data set [16] stood at 58%. Besides, the result in data set [17] and in [18] was inactive.
On to `CN(C)CCNc1ccc(NCCN(C)C)c2c1C(=O)c1ccc(O)c(O)c1C2=O`, for which the ILS at 50 mg/kg in data set [10] was found to be 57%. For the same molecule, the ILS at 25 mg/kg in data set [11] turned out to be 60%. The outcome in data set [12] was inactive.
In the case of `CC(O)CNCCNc1ccc(NCCNCC(C)O)c2c1C(=O)c1c(O)ccc(O)c1C2=O` (stereo unspecified), in [19], the ILS at 3.1 mg/kg was found to be 240%. For the same molecule, the ILS at 12.5 mg/kg in data set [20] turned out to be 255%.
With `O=C1c2c(O)ccc(O)c2C(=O)c2c(NCCN3CC3)ccc(NCCN3CC3)c21`, the ILS at 100 mg/kg in data set [15] was found to be 185%. Besides, in [16], the ILS at 12.5 mg/kg is 58%. Besides, the outcome in [17] and in data set [18] was inactive.
For `NCCNc1ccc(NCCN)c2c1C(=O)c1ccccc1C2=O`, the ILS at 50 mg/kg in data set [21] was 100%. For the same molecule, in [16], the ILS at 12.5 mg/kg turned out to be 82%. Further, in [22], the ILS at 200 mg/kg came to 145%. For the same molecule, the result in data set [23] and in [24] was inactive. In data set [25], the increase in lifespan (ILS) at 25 mg/kg turned out to be 144%.
With `O=C1c2c(O)ccc(O)c2C(=O)c2c(NCCNCCCO)ccc(NCCNCCCO)c21`, in data set [20], the ILS at 12.5 mg/kg turned out to be 191%. The ILS at 6.2 mg/kg in data set [26] is 357%.
On to `NCCNc1ccc(NCCN)c2c1C(=O)c1c(O)ccc(O)c1C2=O`, for which, in data set [27], the ILS at 3.1 mg/kg came out at 173%.
